According to publication PMC6636858 (European journal of medicinal chemistry, 2019):
Where two headings read alike, the source gives them in different places. One block for each compound: values may come before it. Peptide text beside a SMILES is read from it. * marks the point of attachment. AMC = Cc1cc(=O)oc2cc(N*)ccc12; Cbz = O=C(OCc1ccccc1)*

Key:
[1] = target: T1, Cathepsin B (CatB, human liver) (Homo sapiens, UniProt P07858); assay: CatB inhibition constants / Km, fluorogenic substrate Z-Arg-Arg-AMC; format: biochemical
[2] = target: T2, Cathepsin L (Cat L, human liver) (Homo sapiens, UniProt P07711); assay: CatL inhibition constants / Km, fluorogenic substrate Z-Phe-Arg-AMC; format: biochemical
[3] = target: T2, Cathepsin L (Cat L, human liver); conditions: read-out: Michaelis-Menten constant (Km), literature value; CatL; cited from earlier work
human CatL = human CatL (Homo sapiens, UniProt P07711); assay: SDS-PAGE autoradiography of adduct formation with purified CatL; format: biochemical; conditions: E-64 10 μM or N1 20 μM
HT-29 cells = assay: SDS-PAGE autoradiography of intracellular adducts in cell lysate; format: cell-based, human; conditions: E-64 10 μM or N1 20 μM
Outline: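 HT-29 cells (1 × 10^6/well) incubated 4 h at 37 °C with radioconjugate (20 μCi, 0.74 MBq, in 1 mL medium), ± E-64 (10 μM as added) or N1 (20 μM as added). Cells PBS-washed and given fresh medium. At chosen times, pooled from 3 wells, trypsinized and lysed in RIPA plus protease inhibitor (15 min on ice). Cleared lysate heated in SDS sample buffer (85 °C, 2 min) and run on 16% Tris-glycine gel (110 V, 90 min).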

human CatB = human CatB (Homo sapiens, UniProt P07858); assay: SDS-PAGE autoradiography of adduct formation with purified CatB; format: biochemical; conditions: E-64 10 μM or N1 20 μM
[4] = target: T1, Cathepsin B (CatB, human liver); conditions: read-out: Michaelis-Menten constant (Km), reported value; cited from earlier work

T2 sequence (P07711 114-288 limits assumed): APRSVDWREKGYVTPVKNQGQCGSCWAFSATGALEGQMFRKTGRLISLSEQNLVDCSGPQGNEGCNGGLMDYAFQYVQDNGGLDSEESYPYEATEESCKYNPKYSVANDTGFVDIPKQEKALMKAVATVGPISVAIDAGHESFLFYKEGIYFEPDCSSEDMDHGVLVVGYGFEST
T2 sequence (P07711 292-333 limits assumed): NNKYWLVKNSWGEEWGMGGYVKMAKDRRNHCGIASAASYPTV
Chain of human CatL (P07711 114-288 limits assumed): as the sequence (P07711 114-288 limits assumed) above
Chain of human CatL (P07711 292-333 limits assumed): as the sequence (P07711 292-333 limits assumed) above

Compound: 3-(((S)-1-(((S)-1-((2-azidoethyl)amino)-5-guanidino-1-oxopentan-2-yl)amino)-4-methyl-1-oxopentan-2-yl)carbamoyl)oxirane-2-carboxylic acid [1a]
second order rate constant ki/Ki ([1]; CatB): 130000 ± 1900 M⁻¹ s⁻¹
second order rate constant ki/Ki ([2]; CatL): 16000 ± 1300 M⁻¹ s⁻¹

Compound: CC(C)C[C@H](NC(=O)CCC(=O)O)C(=O)N[C@@H](CCCNC(=N)N)C(=O)NCCN=[N+]=[N-] [1b, 4-(((S)-1-(((S)-1-((2-azidoethyl)amino)-5-guanidino-1-oxopentan-2-yl)amino)-4-methyl-1-oxopentan-2-yl)amino)-4-oxobutanoic acid]
inhibition of CatB ([1]; over the test concentration ranges): No inhibition

Compound: CC(C)C[C@H](NC(=O)[C@H]1O[C@@H]1C(=O)O)C(=O)NCCCCN=C(N)N [E-64]
effect of co-incubated agent on ^177Lu-NE1a adduct formation with CatL (human CatL): prevented adduct formation
effect of co-incubated agent on ^177Lu-NE1a intracellular adduct formation (HT-29 cells): unaffected
effect of co-incubated agent on ^177Lu-NE1a adduct formation with CatB (human CatB): prevented adduct formation

Further lines, with some results ahead:

Km ([2]; read-out: Michaelis-Menten constant (Km), CatL substrate): 36 ± 3 µM
Compound: Cc1cc(=O)oc2cc(NC(=O)C(CCCN=C(N)N)NC(=O)C(Cc3ccccc3)NC(=O)OCc3ccccc3)ccc12 (stereo not drawn) [Z-Phe-Arg-AMC] (Cbz-Phe-Arg-{AMC}; configuration not given here)
Km [3]: 21.5 ± 3.2 µM

Km ([1]; read-out: Michaelis-Menten constant (Km), CatB substrate): 189 ± 2 µM
Compound: Cc1cc(=O)oc2cc(NC(=O)[C@H](CCCN=C(N)N)NC(=O)[C@H](CCCN=C(N)N)NC(=O)OCc3ccccc3)ccc12 [Z-Arg-Arg-AMC] (Cbz-Arg-Arg-{AMC})
Km [4]: 390 ± 20 µM
